Data set [1] deals with Human adenovirus 5. Put plainly: Antiviral activity against Adenovirus type 5 F2853-5b infected in human A549 cells assessed as inhibition of viral replication at 5 uM after 24 hrs by RT-PCR analysis. It is filed as functional. Conditions: Human mastadenovirus C, A549, 24 h. The procedure, abridged: (§1)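 Ad5-infected A549 cells incubated with compound for 24 h. DNA was then extracted and newly synthesized viral DNA quantified by real-time PCR of the hexon gene, normalized to cellular RNaseP gene. […] EC50 determined for selected compounds.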

The test system of data set [2] is Human adenovirus 5. Put plainly: Antiviral activity against Adenovirus type 5 F2853-5b infected in human A549 cells assessed as inhibition of viral replication at 15 uM after 24 hrs by RT-PCR analysis. It counts as functional. The conditions noted are these: Human mastadenovirus C, A549, 24 h. Put shortly: as §1
The subject of data set [3] is Human adenovirus 5. Put plainly: Antiviral activity against Adenovirus type 5 F2853-5b infected in human A549 cells assessed as inhibition of viral replication after 24 hrs by RT-PCR analysis. It is filed as functional, organism-based. The conditions noted are these: Human mastadenovirus C, A549, 24 h. Put shortly: as §1
The nature of data set [4]: Cytotoxicity against human A549 cells assessed as viability at 30 uM after 24 hrs by XTT assay. It is filed as cell-based. Conditions: read-out: Activity. Put shortly: (§2)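 About 15000 A549 cells per well were seeded the day before. Compound was added in DMEM with 0.75 g/L NaHCO3 and 20 mM HEPES, then incubated 24 h at 37 °C, 5% CO2. XTT was added 4 h before reading formazan absorbance at 450 nm. Values are percentage viable cells, with DMSO baseline toxicity subtracted (0.15% DMSO at 30 μM, 0.30% at 60 μM).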

Data set [5] can be described thus: Cytotoxicity against human A549 cells assessed as viability at 60 uM after 24 hrs by XTT assay. It is filed as cell-based. The conditions noted are these: read-out: Activity. The procedure, abridged: as §2
Data set [6] can be described thus: Chemical solubility of the compound in DMSO. It is filed as physicochemical.
Data set [7] can be described thus: Aqueous solubility of the compound in water. It is filed as physicochemical. The conditions noted are these: buffer.

As to `O=C(Nc1ccccc1C(=O)Nc1cc(Cl)ccc1C(=O)O)c1ccccc1F`, the inhibition at 5 µM in the data set on Human adenovirus 5 [1] came to 0%. In addition, the inhibition at 15 µM with Human adenovirus 5 [2] came out at 61%.

Take `CCOC(=O)c1ccc(NC(=O)c2ccccc2NC(=O)c2ccccc2)cc1`: in the data set on Human adenovirus 5 [2], the inhibition at 15 µM is 8%.

As to `O=C(O)c1ccccc1NC(=O)c1ccccc1NC(=O)C1CCCCC1`, the inhibition at 5 µM in the data set on Human adenovirus 5 [1] came out at 20%. The inhibition at 15 µM in the data set with Human adenovirus 5 [2] stood at 55%.

In the case of `O=C(O)c1ccc(NC(=O)c2ccccc2NC(=O)c2ccccc2)cc1`, the inhibition at 15 µM with Human adenovirus 5 [2] worked out at 8%.

Regarding `COc1ccc(NC(=O)c2ccccc2F)c(C(=O)Nc2ccccc2C(=O)O)c1`, the 50% effective concentration (EC50) in the data set with Human adenovirus 5 [3] amounted to 1.4 µM. For the same molecule, the viability at 24 h, 30 µM in data set [4] was 84%. The viability at 24 h, 60 µM in data set [5] is 84%. Also, the inhibition at 5 µM with Human adenovirus 5 [1] stood at 91%. Moreover, in the data set with Human adenovirus 5 [2], the inhibition at 15 µM was determined as 97%.

Take `O=C(Nc1ccccc1C(=O)Nc1ccccc1C(=O)O)c1ccc(F)cc1`: the inhibition at 5 µM with Human adenovirus 5 [1] is 76%. Moreover, the inhibition at 15 µM in the data set with Human adenovirus 5 [2] stood at 95%.

`CCOC(=O)c1ccccc1NC(=O)c1cccc(NC(=O)c2ccccc2)c1`: in the data set on Human adenovirus 5 [2], the inhibition at 15 µM worked out at 25%.

In the case of `O=C(Nc1ccccc1C(=O)Nc1ccc(Cl)cc1C(=O)O)c1ccccc1F`, the inhibition at 5 µM with Human adenovirus 5 [1] amounted to 0%. Besides, the inhibition at 15 µM with Human adenovirus 5 [2] worked out at 0%.

Turning to `O=C(Nc1cc(Cl)ccc1C(=O)Nc1ccccc1C(=O)O)c1ccccc1F`, in the data set with Human adenovirus 5 [1], the inhibition at 5 µM came to 57%. In addition, the inhibition at 15 µM in the data set on Human adenovirus 5 [2] was found to be 78%.

For the molecule `CCOC(=O)c1ccccc1NC(=O)c1ccc(NC(=O)c2ccccc2)cc1`, the inhibition at 15 µM in the data set with Human adenovirus 5 [2] is 15%.

`Cc1ccc(C(=O)Nc2ccccc2C(=O)Nc2ccccc2C)cc1`: the inhibition at 5 µM in the data set on Human adenovirus 5 [1] was 0%. In addition, the inhibition at 15 µM with Human adenovirus 5 [2] was determined as 12%.

With `Cc1ccccc1C(=O)Nc1ccccc1C(=O)Nc1ccc(C(=O)O)cc1`, in the data set on Human adenovirus 5 [1], the inhibition at 5 µM amounted to 0%. Also, the inhibition at 15 µM in the data set with Human adenovirus 5 [2] was determined as 20%.

Consider `O=C(Nc1ccccc1C(=O)Nc1ccccc1C(=O)O)c1ccccc1`, for which the viability at 24 h, 30 µM in data set [4] is 82%. Moreover, the viability at 24 h, 60 µM in data set [5] worked out at 83%. Further, the inhibition at 5 µM in the data set with Human adenovirus 5 [1] came to 89%. Besides, in the data set with Human adenovirus 5 [2], the inhibition at 15 µM stood at 91%.

Turning to `Cc1ccc(S(=O)(=O)Nc2ccccc2C(=O)Nc2ccccc2C(=O)O)cc1`, the inhibition at 5 µM in the data set with Human adenovirus 5 [1] was 2%. In addition, the inhibition at 15 µM with Human adenovirus 5 [2] is 8%.

In the case of `O=C(O)CCC(=O)Nc1ccccc1C(=O)Nc1ccccc1C(=O)O`, the inhibition at 5 µM in the data set with Human adenovirus 5 [1] worked out at 0%. For the same molecule, in the data set on Human adenovirus 5 [2], the inhibition at 15 µM came out at 0%.

On to `O=C(Nc1ccc(Cl)cc1C(=O)Nc1ccccc1C(=O)O)c1ccccc1F`, for which the EC50 in the data set with Human adenovirus 5 [3] turned out to be 0.57 µM. Also, the viability at 24 h, 30 µM in data set [4] was 91%. The viability at 24 h, 60 µM in data set [5] turned out to be 88%. Besides, the inhibition at 5 µM with Human adenovirus 5 [1] was 89%. In addition, the inhibition at 15 µM with Human adenovirus 5 [2] stood at 91%.

Turning to `CC(C)(C)C(=O)Nc1ccccc1C(=O)Nc1ccccc1C(=O)O`, the inhibition at 5 µM in the data set on Human adenovirus 5 [1] was determined as 45%. Further, in the data set on Human adenovirus 5 [2], the inhibition at 15 µM was determined as 52%.

As for `O=C(Nc1ccccc1C(=O)Nc1ccccc1C(=O)O)c1cccc(F)c1`, in the data set with Human adenovirus 5 [1], the inhibition at 5 µM amounted to 41%.

In the case of `O=C(Nc1ccccc1C(=O)Nc1ccccc1)c1ccccc1`, the inhibition at 15 µM in the data set on Human adenovirus 5 [2] stood at 18%.

Regarding `Cc1ccc(C(=O)Nc2ccccc2C(=O)Nc2ccccc2C(=O)O)cc1`, the inhibition at 5 µM with Human adenovirus 5 [1] worked out at 0%. Further, in the data set on Human adenovirus 5 [2], the inhibition at 15 µM worked out at 85%.

Turning to `O=C(Cc1ccccc1)Nc1ccccc1C(=O)Nc1ccccc1C(=O)O`, in the data set on Human adenovirus 5 [1], the inhibition at 5 µM was 32%. Moreover, the inhibition at 15 µM in the data set with Human adenovirus 5 [2] stood at 21%.

`O=C(O)Cc1ccccc1NC(=O)c1ccccc1NC(=O)c1ccccc1`: the inhibition at 5 µM with Human adenovirus 5 [1] is 0%. In the data set with Human adenovirus 5 [2], the inhibition at 15 µM stood at 0%.

`COc1ccc(NC(=O)c2ccccc2NC(=O)c2ccccc2F)c(C(=O)O)c1`: the inhibition at 5 µM with Human adenovirus 5 [1] came to 28%. In addition, the inhibition at 15 µM in the data set with Human adenovirus 5 [2] was 78%.

For the molecule `CCOC(=O)c1cccc(NC(=O)c2ccccc2NC(=O)c2ccccc2)c1`, in the data set on Human adenovirus 5 [2], the inhibition at 15 µM stood at 0%.

In the case of `O=C(Nc1ccc(C(=O)Nc2ccccc2C(=O)O)cc1)c1ccccc1`, the inhibition at 15 µM with Human adenovirus 5 [2] was 47%.

As for `O=C(Nc1cc(F)c(F)cc1C(=O)Nc1ccccc1C(=O)O)c1ccccc1F`, the EC50 in the data set with Human adenovirus 5 [3] came out at 0.58 µM. Also, the viability at 24 h, 30 µM in data set [4] is 96%. Further, the viability at 24 h, 60 µM in data set [5] stood at 96%. For the same molecule, the inhibition at 5 µM in the data set on Human adenovirus 5 [1] turned out to be 94%. In addition, in the data set with Human adenovirus 5 [2], the inhibition at 15 µM was found to be 93%.

On to `COc1ccc(C(=O)Nc2ccccc2C(=O)Nc2ccccc2C(=O)O)cc1`, for which the inhibition at 5 µM with Human adenovirus 5 [1] is 0%. In the data set with Human adenovirus 5 [2], the inhibition at 15 µM was determined as 67%.

Take `CCOC(=O)c1ccccc1NC(=O)c1ccccc1NC(=O)c1ccccc1`: the solubility entry in data set [6] and in data set [7] was “Insoluble” each time.

In the case of `COc1ccc(C(=O)Nc2ccccc2C(=O)O)c(NC(=O)c2ccccc2F)c1`, the EC50 in the data set with Human adenovirus 5 [3] worked out at 2.3 µM. Also, the viability at 24 h, 30 µM in data set [4] was found to be 92%. For the same molecule, the viability at 24 h, 60 µM in data set [5] amounted to 94%. Further, the inhibition at 5 µM with Human adenovirus 5 [1] stood at 92%. The inhibition at 15 µM with Human adenovirus 5 [2] stood at 89%.

On to `Cc1ccccc1C(=O)Nc1cccc(C(=O)Nc2ccccc2C(=O)O)c1`, for which the inhibition at 5 µM with Human adenovirus 5 [1] was 5%. Further, in the data set on Human adenovirus 5 [2], the inhibition at 15 µM is 7%.

For `NC(=O)c1ccccc1NC(=O)c1cccc(NC(=O)c2ccccc2)c1`, the inhibition at 5 µM in the data set on Human adenovirus 5 [1] amounted to 0%. Moreover, the inhibition at 15 µM in the data set with Human adenovirus 5 [2] stood at 19%.

For `O=C(Nc1ccccc1C(=O)Nc1cc(F)c(F)cc1C(=O)O)c1ccccc1F`, in the data set on Human adenovirus 5 [1], the inhibition at 5 µM came to 0%. In addition, in the data set with Human adenovirus 5 [2], the inhibition at 15 µM is 0%.

For `COc1ccc(C(=O)O)c(NC(=O)c2ccccc2NC(=O)c2ccccc2F)c1`, the inhibition at 5 µM in the data set on Human adenovirus 5 [1] stood at 0%. For the same molecule, the inhibition at 15 µM in the data set with Human adenovirus 5 [2] stood at 0%.

In the case of `Nc1ccn(C[C@@H](CO)OCP(=O)(O)O)c(=O)n1` [CIDOFOVIR], the viability at 24 h, 30 µM in data set [4] came out at 100%. Besides, in data set [5], the viability at 24 h, 60 µM was 98%.

As to `O=C(Nc1cccc(C(=O)Nc2ccccc2C(=O)O)c1)c1ccccc1`, the inhibition at 15 µM in the data set with Human adenovirus 5 [2] stood at 39%.

As to `O=C(Nc1ccccc1C(=O)Nc1ccccc1C(=O)O)c1ccccc1F`, the EC50 in the data set with Human adenovirus 5 [3] stood at 2.3 µM. Also, the viability at 24 h, 30 µM in data set [4] stood at 85%. Besides, the viability at 24 h, 60 µM in data set [5] worked out at 83%. The inhibition at 5 µM with Human adenovirus 5 [1] amounted to 96%. Also, the inhibition at 15 µM in the data set with Human adenovirus 5 [2] stood at 98%.

Take `O=C(Cc1ccccc1NC(=O)c1ccccc1)Nc1ccccc1C(=O)O`: the inhibition at 5 µM in the data set with Human adenovirus 5 [1] was 0%. Moreover, in the data set on Human adenovirus 5 [2], the inhibition at 15 µM is 0%.

As for `Cc1ccc(NC(=O)c2ccccc2NC(=O)c2ccccc2C(=O)O)cc1`, the inhibition at 5 µM in the data set on Human adenovirus 5 [1] was found to be 0%. The inhibition at 15 µM in the data set on Human adenovirus 5 [2] is 0%.

Regarding `CC(=O)Nc1ccccc1C(=O)Nc1ccccc1C(=O)O`, the inhibition at 5 µM in the data set with Human adenovirus 5 [1] amounted to 4%. Further, the inhibition at 15 µM in the data set with Human adenovirus 5 [2] was 24%.

For `CS(=O)(=O)Nc1ccccc1C(=O)Nc1ccccc1C(=O)O`, the inhibition at 5 µM with Human adenovirus 5 [1] came to 0%. For the same molecule, in the data set with Human adenovirus 5 [2], the inhibition at 15 µM came to 23%.

In the case of `O=C(O)c1cccc(NC(=O)c2ccccc2NC(=O)c2ccccc2)c1`, the inhibition at 15 µM in the data set with Human adenovirus 5 [2] is 8%.

The record behind these values is ChEMBL document CHEMBL2040795, “Synthesis, biological evaluation, and structure-activity relationships of 2-[2-(benzoylamino)benzoylamino]benzoic acid analogues as inhibitors of adenovirus replication” (J Med Chem, 2012).
